Reference: the RNAGym collection of RNA variant scans (doi:10.1126/science.aae0568)
Variants at the floor of the assay were thinned out.

B1: tRNA (parent)
chain: GUUCCGUUGGCGUAAUGGUAACGCGUCUCCCUCCUAAGGAGAAGACUGCGGGUUCGAGUCCCGUACGGAACG

Variants of: B1
Test: yeast fitness relative to wild type (ratio to wild type); higher = fitter; tRNA-Arg(CCU), competitive growth, 37 C, YPD
How it was run: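 Genotype frequency changes were the basis for Darwinian fitness relative to wild type. The frequencies came from 100-nucleotide paired-end sequencing of gene amplicons from the start population and each end population of pooled yeast strains with tRNA-Arg(CCU) gene variants at the native locus. Competition ran in YPD at 37°C for 24 hours in six replicates, genotypes needed ≥ 100 starting reads, and estimates < 0.5 were set to 0.5.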
In the case of GUUCCGUUGGCGUAAUGGUAACGCGUCUCUCUCCUAAGGAGAAGACUGCGGGUUCGAGUCCCGUACGGGACG, the yeast fitness is reported as 0.947.
Work on GUUCCGUUGGCGUAAUGGUAACGCGUCUCUCUCCUAAGGAGAAGACUGCGGGUUCGAGUCCCGUACGGUACG yielded a yeast fitness of 0.879.
For GUUCCGUUGGCGUAAUGGUAACGCGUCUCUGUCGUAAGGAGAAGACUGCGGGUUCGAGUCCCGUAAGGAACG, the yeast fitness was no more than 0.5.
With GUUCCGUUGGCGUAAUGGUAACGCGUCUCUUUCCUAGGGAGAGGACUGCGGAUUCGAGUCCCGUACGGAACG the yeast fitness was no more than 0.5.
GUUCCGUUGGCGUAAUGGUAACGCGUCUCUUUCCUAAGGAGUAGACUGCGGGUUCGAGUCCCGUACAGAACG showed a yeast fitness of 0.537.
Variant GUUCCGUUGGCGUAAUGGUAACGCGUCUCUUUCAUAAGGAGAAGACUGCGGGUUCGAGUCCCGUACGGAACG has a yeast fitness of 0.601.
GUUCCGUUGGCGUAAUGGUAACGCGUCUCUUUCCUAAGGACAAGGCUGUGGGUUCGAGUCCCGUAUGGGACG showed a yeast fitness of no more than 0.5.
Work on GUUCCGUUGGCGUAAUGGUAACGCGUCUCUCUACUAAGGAGAAGACUGCGGGUUCGAGUCCCGUACGGAACG yielded a yeast fitness of 0.672.
GUUCCGUUGGCGUAAUGGUAACGCGUCUCUCUCGUAAGGCGAAGACUGGGGGUUCGAGUCCCGUACGGAACG gave a yeast fitness of no more than 0.5.
In the case of GUUCCGUUGGCGUAAUGGUAACGCGUCUCUCUCCUAAGGAGAAGAAUGCGGGUUCGAGUCCCGUACGGACCG, the yeast fitness is reported as 0.82.
Work on GUUCCGUUGGCGUAAUGGUAACGCGUCUCUCUCCUAAGGAGAAGAAUGCGAGUUCGAGUCCCGUACGGAACG yielded a yeast fitness of 0.608.
GUUCCGUUGGCGUAAUGGUAACGCGUCUCUCUCCUAAGGAGAAGAAUGCGGGUUCGAGUCCCCUACGGAGCG showed a yeast fitness of no more than 0.5.
GUUCCGUUGGCGUAAUGGUAACGCGUCUCUCUCCUAAGGAGAAGAGUGUGGGUUCGAGUCCCGUACGGAACG showed a yeast fitness of 0.641.
GUUCCGUUGGCGUAAUGGUAACGCGUCUCUCUCCUAAGGAGAAGAUUGCGGCUUCGAGUCCCGUACGGAACG showed a yeast fitness of no more than 0.5.
In the case of GUUCCGUUGGCGUAAUGGUAACGCGUCUCUCUCCUAAGGAGAAGACUGUGGGUACGAGUCCCGUACGGAACG, the yeast fitness is reported as no more than 0.5.
Work on GUUCCGUUGGCGUAAUGGUAACGCGUCUCUCUCCUAAGGAGAAGACUGCGGGUUAGAGUCCCGUACGGAACG yielded a yeast fitness of 0.667.
Variant GUUCCGUUGGCGUAAUGGUAACGCGUCUCUCUCCUAAGGAGAAGACUGCGGGUUUGAGUCCCGUACUGAACG has a yeast fitness of no more than 0.5.
In the case of GUUCCGUUGGCGUAAUGGUAACGCGUCUCUCUCCUAAGGAGAAGACUGCGGGUUCGAGUACCGUACGGACCG, the yeast fitness is reported as no more than 0.5.
For GUUCCGUUGGCGUAAUGGUAACGCGUCUCUCUCCUAAGGAGAAGACUGCGGGUUCGAGUCCAGUACGGAACG, the yeast fitness was 0.798.
With GUUCCGUUGGCGUAAUGGUAACGCGUCUCUCUCCUAAGGAGAAGACUGCGGGUUCGAGUCCGGUACGGAACG the yeast fitness was 0.855.
GUUCCGUUGGCGUAAUGGUAACGCGUCUCUCUCCUAACGAGAAGACUGCGGGUUCGAGUCCGGUACGGAACG gave a yeast fitness of no more than 0.5.
In the case of GUUCCGUUGGCGUAAUGGUAACGCGUCUCUCUCCUAACGAGAAGACUGCGGGUUCGAGUCCCAUACGGAGCG, the yeast fitness is reported as no more than 0.5.
In the case of GUUCCGUUGGCGUAAUGGUAACGCGUCUCUCUCCUAACGAGAAGACUGCGGGUUCGAGACCCGUACGGAACG, the yeast fitness is reported as no more than 0.5.
With GUUCCGUUGGCGUAAUGGUAACGCGUCUCUCUCCUAAGACGAAGACUGCGGGAUCGAGUCCCGUACGGAACG the yeast fitness was 0.565.
GUUCCGUUGGCGUAAUGGUAACGCGUCUCUCUCCUAAGAGGAAGACUGCGGGCUCGAGUCCCGUACAGAACG gave a yeast fitness of no more than 0.5.
Work on GUUCCGUUGGCGUAAUGGUAACGCGUCUCUCUCCUAAGCAGAAGACUGCAGGUUCGAGUCCCGUACGGAACG yielded a yeast fitness of no more than 0.5.
For GUUCCGUUGGCGUAAUGGUAACGCGUCUCUCUCCUAAGGACAAGUCUGCGGGUUCGAGUCCCGUACGGAACG, the yeast fitness was no more than 0.5.
Variant GUUCCGUUGGCGUAAUGGUAACGCGUCUCUCUCCUAAGGAGAAAACUCCGGGUUCGAGUCCCGUACGGAACG has a yeast fitness of no more than 0.5.
With GUUCCGUUGGCGUAAUGGUAACGCGUCUCUCUCCUAAGGAGAAGACUGCAGGUUCGAGUCCCGUACGGAACG the yeast fitness was 0.83.
Work on GUUCCGUUGGCGUAAUGGUAACGCGUCUCUCUCCUAAGGAGAAGACUGCCGGUUCGAGACCCGUACGGAACG yielded a yeast fitness of no more than 0.5.
GUUCCGUUGGCGUAAUGGUAACGCGUCUCUCUCCUAAGGAGAAGACUGCGGCUUCGAGUCCCGUACGGAACG gave a yeast fitness of 0.593.
GUUCCGUUGGCGUAAUGGUAACGCGUCUCUCUCCUAAGGAGAAGACUGCGGGUUCAAGUCCCGUACGGAACG gave a yeast fitness of 0.942.
GUUCCGUUGGCGUAAUGGUAACGCGUCUCUCUCCUAAGGAGAAGACUGCGGGUUCGACUCCCGUAUGGAACG gave a yeast fitness of 0.663.
Variant GUUCCGUUGGCGUAAUGGUAACGCGUCUCUCUCCUAAGGAGAAGACUGCGGGUUCGACUCCCCUACGGAACG has a yeast fitness of 0.57.
GUUCCGUUGGCGUAAUGGUAACGCGUCUCUCUCCUAAGGAGAAGACUGCGGGUUCGAGUCCCGUACUGAACG gave a yeast fitness of 0.83.
Work on GUUCCGUUGGCGUAAUGGUAACGCGUCUCUCACCUAAGGAGAAGACUGCGGGUUCGAGUCCCGUACGGAACG yielded a yeast fitness of 0.883.
Work on GUUCCGUUGGCGUAAUGGUAACGCGUCUCUCACCUUUGGAGAAGACUGCGGGUUCGAGUCCUGUACGGAACG yielded a yeast fitness of no more than 0.5.
With GUUCCGUUGGCGUAAUGGUAACGCGUCUCUCUCCAAAGGAGAAGACUGCGGGUUCGAGUCCCGUACGGUACG the yeast fitness was no more than 0.5.
GUUCCGUUGGCGUAAUGGUAACGCGUCUCUCUCCAAAGGAGAAGACUGCGAGUUCGAGUCCCGUACGGAACG showed a yeast fitness of no more than 0.5.
GUUCCGUUGGCGUAAUGGUAACGCGUCUCUCUCCCAGGGAGAAGACUGCGGGUUAGAGUCCCGUGCGGAACG showed a yeast fitness of no more than 0.5.
Work on GUUCCGUUGGCGUAAUGGUAACGCGUCUCUCUCCUAAGGAGAAGACUGCGGGUGCGAGGCCCGUACGGAACG yielded a yeast fitness of 0.655.
With GUUCCGUUGGCGUAAUGGUAACGCGUCUCUCUCCUAAGGAGAAGACUGCGGGUUCGAGGCCCGUAUGAAACG the yeast fitness was no more than 0.5.
In the case of GUUCCGUUGGCGUAAUGGUAACGCGUCUCCAUCCUGAGGAGAAGACUGCGGGUUCGAGUCCCGUACGGAACG, the yeast fitness is reported as 0.78.
For GUUCCGUUGGCGUAAUGGUAACGCGUCUCCAUCCUGAGGAGAAGACUGCGGGUUCGCGUCCCGUACGGAACG, the yeast fitness was no more than 0.5.
For GUUCCGUUGGCGUAAUGGUAACGCGUCUCCAUCCUAUGGAGAAGACUGAGGGUUUGAGUCCCGUACGGAACG, the yeast fitness was no more than 0.5.
For GUUCCGUUGGCGUAAUGGUAACGCGUCUCCAUCCUAAGGCGAAGACUGCGGAUUCGAGUCCCGUACGCAACG, the yeast fitness was no more than 0.5.
Work on GUUCCGUUGGCGUAAUGGUAACGCGUCUCCAUCCUAAGGAGGAGACUGCGGGUUCGAGUCCCGUACGGAACG yielded a yeast fitness of 0.766.
With GUUCCGUUGGCGUAAUGGUAACGCGUCUCCAUCCUAAGGAGGAGACUGGGGGUUCGAGUCCUGUACGGAACG the yeast fitness was no more than 0.5.
Work on GUUCCGUUGGCGUAAUGGUAACGCGUCUCCAUCCUAAGGAGAGGCCUGCGGGUUCGAGUCCCGUACGGAACG yielded a yeast fitness of 0.541.
Work on GUUCCGUUGGCGUAAUGGUAACGCGUCUCCAUCCUAAGGAGAUGACUGCGGGUUCGGGUCCCGUACGGAACG yielded a yeast fitness of 0.559.
Variant GUUCCGUUGGCGUAAUGGUAACGCGUCUCCAUCCUAAGGAGAUGACUGCGGGUUCGAGUCACGUACGGAACG has a yeast fitness of no more than 0.5.
With GUUCCGUUGGCGUAAUGGUAACGCGUCUCCAUCCUAAGGAGAUGACUGCGGGUACGAGUCCCGUACGGAACG the yeast fitness was no more than 0.5.
For GUUCCGUUGGCGUAAUGGUAACGCGUCUCCAUCCUAAGGAGAAGACUGCGGGUUCGUGUCCCGUACGGAACG, the yeast fitness was 0.626.
Variant GUUCCGUUGGCGUAAUGGUAACGCGUCUCCAUACUAAGGAGAAGACUGCGGGUUCGAGUCCCGUACGGAACG has a yeast fitness of 0.509.
In the case of GUUCCGUUGGCGUAAUGGUAACGCGUCUCCAUGCUUAGGAGAAGACUGCGGGUUCGAGUUCCGGUCGGCACG, the yeast fitness is reported as no more than 0.5.
Variant GUUCCGUUGGCGUAAUGGUAACGCGUCUCCAUGCUAAGGAGCAGACUACGGGUACGAGUCCCGUACGGAACG has a yeast fitness of no more than 0.5.
Variant GUUCCGUUGGCGUAAUGGUAACGCGUCUCCAUGCUAAGGAGAAGACUGCGCGUUCGAGUGCCGUACGGAACG has a yeast fitness of no more than 0.5.
Work on GUUCCGUUGGCGUAAUGGUAACGCGUCUCCAUCUUAAGGAGAAGACUGCGGGUCCGAGUCCCGUACGGCACG yielded a yeast fitness of no more than 0.5.
For GUUCCGUUGGCGUAAUGGUAACGCGUCUCCAUCCUAAGGAGAAGACUGAGGGUUCGAGUUCCGUACGGAACG, the yeast fitness was no more than 0.5.
For GUUCCGUUGGCGUAAUGGUAACGCGUCUCCAUCCUAAGGAGAAGACUGAGGGUUCAAGUCCCGUGAGCAACG, the yeast fitness was no more than 0.5.
GUUCCGUUGGCGUAAUGGUAACGCGUCUCCAUCCUAAGGAGAAGACUGUGGGUUCGAGUCCCGUACGGAACG showed a yeast fitness of 0.867.
GUUCCGUUGGCGUAAUGGUAACGCGUCUCCAUCCUAAGGAGAAGACUGCGGGUUAGAGUCACAUACGGAACG showed a yeast fitness of 0.655.
Variant GUUCCGUUGGCGUAAUGGUAACGCGUCUCCAUCCUAAGGAGAAGACUGCGGGUUGGAGUCCCGUACGGAACG has a yeast fitness of 0.529.
GUUCCGUUGGCGUAAUGGUAACGCGUCUCCAUCCUAAGGAGAAGACUGCGGGUUCGAGUCCAGUAGGGAACG gave a yeast fitness of no more than 0.5.
For GUUCCGUUGGCGUAAUGGUAACGCGUCUCCAUCCUAAAGAGAAGACUGCGGGUUCGAGUCCCGUACGGAACG, the yeast fitness was 0.792.
Work on GUUCCGUUGGCGUAAUGGUAACGCGUCUCCAUCCUAAAGAGAAGACUGCGGGUUCGAGUCCCGUGCGGAACG yielded a yeast fitness of 0.591.
GUUCCGUUGGCGUAAUGGUAACGCGUCUCCAUCCUAAGCAGAAGACUGCGGGUUCGAGUCCCGUACGGAACG showed a yeast fitness of 0.659.
In the case of GUUCCGUUGGCGUAAUGGUAACGCGUCUCCAUCCUAAGGAGAACACUGCGGGUUCGAGUGCCGUACGGAACG, the yeast fitness is reported as no more than 0.5.
With GUUCCGUUGGCGUAAUGGUAACGCGUCUCCAUCCUAAGGAGAAGACUCCGGGUUCGAGUCACGUACGGAGCG the yeast fitness was no more than 0.5.
Work on GUUCCGUUGGCGUAAUGGUAACGCGUCUCCAUCCUAAGGAGAAGACUGCGCGUUGGUGUCCCGUAUGGAACG yielded a yeast fitness of 0.564.
With GUUCCGUUGGCGUAAUGGUAACGCGUCUCCAUCCUAAGGAGAAGACUGCGGCUUCGAGUCCCGUUCGGAACG the yeast fitness was no more than 0.5.
For GUUCCGUUGGCGUAAUGGUAACGCGUCUCCAUCCUAAGGAGAAGACUGCGGCUUCGAGUCCCGCACGGAACG, the yeast fitness was no more than 0.5.
With GUUCCGUUGGCGUAAUGGUAACGCGUCUCCAUCCUAAGGAGAAGACUGCGGGUUCAAGUCCCGUACAGUACG the yeast fitness was no more than 0.5.
For GUUCCGUUGGCGUAAUGGUAACGCGUCUCCAUCCCAAGGAAAAGACUGCGGGUUCGGGUCCCGUACGGAACG, the yeast fitness was no more than 0.5.
With GUUCCGUUGGCGUAAUGGUAACGCGUCUCCAUCCUAAGGAGAAGACUGCGGGGUCGGGUCCCGUACGGAACG the yeast fitness was no more than 0.5.
